For series [1], the system named is SK-MEL-28 melanoma cells. The series can be described thus: MTT cell viability assay, IC50. In kind it is cell-based, human. (Tetrazolium dyes change colour on reduction, which living cells bring about.)
Series [2] concerns B16-F0 melanoma cells. Put plainly: MTT cell viability assay, B16-F0. In kind it is cell-based, murine. Conditions: CAPE 15 μM, 48 h. In short, it runs like this: (§1)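 24-well plates, 40,000 cells/well (SK-MEL-5 4,000/well) in 400 μL medium with 10% FBS, 24 h adhesion. Media: MEM Alpha for SK-MEL-5, MeWo and C32; DMEM for B16-F0 and B16-F10; McCoy's 5A for Saos-2; Leibovitz's L-15 for SW-620; RPMI for PC-3. Test compound 15 μM for 48 h; MTT 4 h, DMSO solubilisation for 2 h in the dark, A570. Viability relative to each line's untreated control.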

Series [3] deals with MeWo melanoma cells. Put plainly: MTT cell viability assay, MeWo. In kind it is cell-based, human. Conditions: CAPE 15 μM, 48 h. In short, it runs like this:
as §1

Series [4] deals with colorectal adenocarcinoma (SW-620) cells. The series can be described thus: MTT cell viability assay, SW-620. In kind it is cell-based, human. Conditions: CAPE 15 μM, 48 h. An outline of the steps: as §1
The subject of series [5] is SK-MEL-28 cells. Put plainly: Mitochondrial membrane potential. In kind it is cell-based, human. An outline of the steps: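 SK-MEL-28 cells seeded at 160,000/well in 6-well plates in MEM and left overnight; cyclosporin A 15 μM or ethylenediamine 1 mM added 24 h before test compound (15-50 μM; controls 1% DMSO). After 48 h, TMRM added for 30 min at 37 °C in the dark. Cells detached with versene, pelleted, resuspended in PBS. Flow cytometry on 10,000 events; arithmetic mean fluorescence, triplicates.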

Series [6] in a line: UV-VIS spectroscopy, stability of CAPE alone in solution. Conditions: CAPE 100 μM alone, phosphate buffer pH 7.4. The class given is physicochemical. In short, it runs like this:
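Test compound 100 μM alone in 0.1 M phosphate buffer, pH 7.4, containing 1 mM DETAPAC; UV-visible spectrum recorded as the no-enzyme control for spectra of enzymatic oxidation, which were taken every two minutes.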

Series [7] has as its system human leukemia HL-60 cells. Conditions: read-out: IC50, growth arrest; 48 h; cited from earlier work.
Series [8] has as its system CYP2E1 induced rat liver microsomes. The series can be described thus: GSH depletion by rat liver P450 microsomal preparation/NADPH/O2. Conditions: CYP2E1 pyrazole induced microsomes, 2 h incubation.

The term cell viability denotes the share of living cells, or the viability signal relative to a control. Low readings indicate more harm to the cells, high ones less harm to the cells. For orientation: IC50 means the concentration that inhibits the measured activity by half. Regarding `O=C(/C=C/c1ccc(O)c(O)c1)OCCc1ccccc1` [CAPE, Caffeic Acid Phenylethyl Ester], the “LD50 (day 2) SK-MEL-28 / IC50 (48 h)” value in series [1] (MTT assay, 48 h incubation) was 15000 nM. Further, the “toxicity relative to caffeic acid, based on IC50 (48 h)” value in series [1] (SK-MEL-28) stood at 153 fold. Also, the cell viability in series [2] was determined as 58±6%; in series [3], 51±6%; in series [4] it was 89±3%. Besides, the entries for the “decrease in mitochondrial membrane potential” value in series [5] (CAPE 15 μM) and in series [5] (CAPE 30 μM) were 17±1% and 20±2%, respectively. Further, the results for the “decrease in mitochondrial membrane potential in the presence of CS” value in series [5] (CAPE 15 μM + CS 15 μM) and in series [5] (CAPE 30 μM + CS 15 μM) were 8±1% and 12±1%, respectively. Besides, the “decrease in mitochondrial membrane potential in the presence of ethylenediamine” value in series [5] (CAPE 15 μM + ethylenediamine 1 mM) came to 4±1%; in series [5] (CAPE 30 μM + ethylenediamine 1 mM) it was 10±1%. The “stability of spectrum in solution (auto-oxidation)” value in series [6] is recorded as “stable”. For the same compound, the IC50 in series [7] is 2500 nM. The “GSH depleted per mole of CAPE, rat liver microsomes” value in series [8] is reported as 0.5 mole GSH per one mole of CAPE.

The record behind these values is publication PMC2932756 (Chemico-biological interactions, 2010).
